Measurements reported in ChEMBL document CHEMBL1287793, “Green synthesis and biological evaluation of some novel azoles as antimicrobial agents” (2010).
Activity calls are given as the source filed them. No cut-off for these calls is given here.

Columns and labels:
Type in all cases: functional
Staphylococcus aureus = experiment: Antimicrobial activity against Staphylococcus aureus after 18 to 20 hrs at 37degC by disc diffusion method
Summary of the method: (§1)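 Agar diffusion disc assay: bacterial inoculum of 1 × 10⁸ bacteria/mL spread on Mueller Hinton agar. 6 mm filter paper discs loaded with sample dissolved in DMSO. Chloramphenicol at 10 mcg/disc served as control. Plates incubated 18–20 h at 37 °C. Read-out was the zone of inhibition in mm.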

Escherichia coli = experiment: Antimicrobial activity against Escherichia coli after 18 to 20 hrs at 37degC by disc diffusion method; summary of the method: as §1
Pseudomonas aeruginosa = experiment: Antimicrobial activity against Pseudomonas aeruginosa after 18 to 20 hrs at 37degC by disc diffusion method; summary of the method: as §1
Bacillus subtilis = experiment: Antimicrobial activity against Bacillus subtilis after 18 to 20 hrs at 37degC by disc diffusion method; summary of the method: as §1
Aspergillus niger = experiment: Antimicrobial activity against Aspergillus niger after 18 to 20 hrs at 37degC by disc diffusion method
Summary of the method: (§2)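 Fungal inoculum of 1 × 10⁶/mL spread on potato dextrose agar. 6 mm filter paper discs received sample dissolved in DMSO. Nystatin at 100 U/disc was the antifungal control. Plates incubated 18–20 h at 37 °C, then the zone of inhibition was measured in mm.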

Candida albicans = experiment: Antimicrobial activity against Candida albicans after 18 to 20 hrs at 37degC by disc diffusion method; summary of the method: as §2

Molecule	diameter of the inhibition zone (DIZ) (Staphylococcus aureus)	diameter of the inhibition zone (DIZ) (Escherichia coli)	diameter of the inhibition zone (DIZ) (Pseudomonas aeruginosa)	diameter of the inhibition zone (DIZ) (Bacillus subtilis)	diameter of the inhibition zone (DIZ) (Aspergillus niger)	diameter of the inhibition zone (DIZ) (Candida albicans)	inhibition zone (IZ) (Aspergillus niger)
COc1ccc(-n2c(-c3cn(C4CC4)c4c(OC)c(F)c(F)cc4c3=O)n[nH]c2=S)cc1	23.4 mm	inactive	inactive	inactive	21.6 mm	inactive	
COc1c(F)c(F)cc2c(=O)c(C(=O)NNC(=S)Nc3ccccc3)cn(C3CC3)c12	23.9 mm	24.1 mm	24.2 mm	24.1 mm	inactive	14.2 mm	
COc1c(F)c(F)cc2c(=O)c(-c3nnc(Nc4ccccc4C)o3)cn(C3CC3)c12	inactive	inactive	inactive	inactive	inactive	inactive	
COc1ccc(NC(=S)NNC(=O)c2cn(C3CC3)c3c(OC)c(F)c(F)cc3c2=O)cc1	14.3 mm	16.6 mm	22.8 mm	15.3 mm	inactive	inactive	
COc1c(F)c(F)cc2c(=O)c(-c3n[nH]c(=S)n3-c3cccc(C)c3)cn(C3CC3)c12	19.8 mm	inactive	inactive	inactive	21.8 mm	inactive	
COc1c(F)c(F)cc2c(=O)c(-c3nnc(Nc4ccccc4)s3)cn(C3CC3)c12	17 mm	24 mm	22 mm	27 mm	26.1 mm	16.3 mm	
COc1c(F)c(F)cc2c(=O)c(-c3nnc(Nc4ccccc4C)s3)cn(C3CC3)c12	inactive	inactive	inactive	inactive	inactive	inactive	
NYSTATIN							21.1 mm
COc1c(F)c(F)cc2c(=O)c(-c3nnc(Nc4cccc(C)c4)s3)cn(C3CC3)c12	inactive	23.8 mm	27.1 mm	inactive	inactive	inactive	
COc1c(F)c(F)cc2c(=O)c(C(=O)NNC(=S)Nc3cccc(C)c3)cn(C3CC3)c12	inactive	inactive	inactive	inactive	inactive	inactive	
COc1c(F)c(F)cc2c(=O)c(-c3nnc(Nc4ccccc4)o3)cn(C3CC3)c12	18.8 mm	inactive		25.4 mm	14.7 mm		
COc1c(F)c(F)cc2c(=O)c(-c3n[nH]c(=S)n3-c3ccccc3C)cn(C3CC3)c12	21.2 mm	inactive	inactive	inactive	20.8 mm	inactive	
COc1c(F)c(F)cc2c(=O)c(-c3n[nH]c(=S)n3-c3ccccc3)cn(C3CC3)c12	21 mm	inactive	inactive	inactive	19.9 mm	inactive	
COc1c(F)c(F)cc2c(=O)c(C(=O)NNC(=S)Nc3ccccc3C)cn(C3CC3)c12	17.2 mm	18.5 mm	20.1 mm	20.1 mm	18 mm		
O=C(N[C@H](CO)[C@H](O)c1ccc([N+](=O)[O-])cc1)C(Cl)Cl [CHLORAMPHENICOL]	32.8 mm	29.14 mm	24.68 mm	30.11 mm			
COc1c(F)c(F)cc2c(=O)c(-c3n[nH]c(=S)n3-c3ccc(Cl)cc3)cn(C3CC3)c12	22.2 mm	inactive	inactive	inactive	21.5 mm	inactive	
COc1ccc(Nc2nnc(-c3cn(C4CC4)c4c(OC)c(F)c(F)cc4c3=O)s2)cc1	inactive	inactive	inactive	inactive	inactive	inactive	
COc1c(F)c(F)cc2c(=O)c(-c3nnc(Nc4ccc(Cl)cc4)s3)cn(C3CC3)c12	21 mm	inactive	inactive	28 mm	inactive	22 mm	
COc1ccc(Nc2nnc(-c3cn(C4CC4)c4c(OC)c(F)c(F)cc4c3=O)o2)cc1	28 mm	inactive		26.7 mm	28.1 mm	25.3 mm	
COc1c(F)c(F)cc2c(=O)c(-c3nnc(Nc4ccc(Cl)cc4)o3)cn(C3CC3)c12	21.06 mm	inactive	26.1 mm	24.6 mm		22.5 mm	
COc1c(F)c(F)cc2c(=O)c(C(=O)NNC(=S)Nc3ccc(Cl)cc3)cn(C3CC3)c12	15.9 mm	15 mm	22.6 mm	15.1 mm	inactive	inactive	
COc1c(F)c(F)cc2c(=O)c(-c3nnc(Nc4cccc(C)c4)o3)cn(C3CC3)c12	inactive	inactive	inactive	21 mm	inactive	inactive	
